Measured values reported in ChEMBL document CHEMBL1153083, “Antiprotozoal, anticancer and antimicrobial activities of dihydroartemisinin acetal dimers and monomers” (Bioorg Med Chem, 2009).

Columns and labels:
Aspergillus fumigatus = assay: Antifungal activity against Aspergillus fumigatus ATCC 90906 by modified CLSI/NCCLS method; format: functional, organism-based
Nakaseomyces glabratus = assay: Antifungal activity against Candida glabrata ATCC 90030 by modified CLSI/NCCLS method; format: functional, organism-based
[1] = Selectivity index, ratio of TC50 for african green monkey (Cercopithecus aethiops) Vero cells to IC50 for Plasmodium falciparum W2; format: toxicity, cell-based
Plasmodium falciparum [2] = assay: Antiplasmodial activity against Plasmodium falciparum D6 infected in RBCs by parasitic LDH release assay; format: functional, organism-based
Summary of the method: (§1)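 Infected erythrocytes at 2% parasitemia and 2% hematocrit, in RPMI 1640 with 10% human serum and amikacin 60 μg/mL, were exposed to serial dilutions under N2/O2/CO2 (90:5:5) at 37°C for 72 h. LDH was read with Malstat reagent (30 min), then NBT/PES in the dark (60 min), stopped with 5% acetic acid, at 650 nm. IC50 came from percent growth dose-response curves.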

Cryptococcus neoformans = assay: Antifungal activity against Cryptococcus neoformans ATCC 90113 by modified CLSI/NCCLS method; format: functional, organism-based
[3] = Toxicity against pig LLC-PK11 cells after 48 hrs by neutral red assay; format: cell-based, Sus scrofa; conditions: for CC50 at 48 h: LLC-PK11 cells, read-out: TC50
Summary of the method: (§2)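 Cells seeded at 25,000 per well and incubated 24 h, then exposed to samples for 48 h. Viable cells were counted by neutral red, with DMSO as vehicle control. IC50 or TC50 values were derived from logarithmic plots of growth inhibition versus concentration.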

[4] = system: Mycobacterium intracellulare; assay: Antibacterial activity against Mycobacterium intracellular ATCC 23068 by Franzblau method; format: functional, organism-based
SK-OV-3 = assay: Cytotoxicity against human SKOV3 cells after 48 hrs by neutral red assay; format: functional, cell-based; conditions: sk-ov-3; summary of the method: as §2
Vero = assay: (§3) Toxicity against african green monkey Vero cells after 48 hrs by neutral red assay; format: cell-based; conditions: chlorocebus sabaeus, vero, 48 h; summary of the method: as §2
KB = assay: Cytotoxicity against human KB cells after 48 hrs by neutral red assay; format: functional, cell-based; summary of the method: as §2
Leishmania donovani = assay: Antileishmanial activity against Leishmania donovani promastigotes after 48 hrs by alamar blue assay; format: functional, organism-based; conditions: Leishmania donovani, 48 h; for IC50: read-out: IC50
Candida albicans = assay: Antifungal activity against Candida albicans ATCC 90028 by modified CLSI/NCCLS method; format: functional, organism-based
Staphylococcus aureus [5] = assay: Antibacterial activity against methicillin-resistant Staphylococcus aureus ATCC 43300 by modified CLSI/NCCLS method; format: functional, organism-based
[6] = Selectivity index, ratio of TC50 for african green monkey (Cercopithecus aethiops) Vero cells to IC50 for Plasmodium falciparum D6; format: toxicity, cell-based
[7] = Toxicity against african green monkey Vero cells; format: cell-based; conditions: chlorocebus sabaeus; summary of the method: as §2
Pseudomonas aeruginosa = assay: Antibacterial activity against Pseudomonas aeruginosa ATCC 27853 by modified CLSI/NCCLS method; format: functional, organism-based
Pichia kudriavzevii = assay: Antifungal activity against Candida krusei ATCC 6258 by modified CLSI/NCCLS method; format: functional, organism-based
Escherichia coli = assay: Antibacterial activity against Escherichia coli ATCC 35218 by modified CLSI/NCCLS method; format: functional, organism-based
Staphylococcus aureus [8] = assay: Antibacterial activity against Staphylococcus aureus ATCC 29213 by modified CLSI/NCCLS method; format: functional, organism-based
Plasmodium falciparum [9] = assay: Antiplasmodial activity against Plasmodium falciparum W2 infected in RBCs by parasitic LDH release assay; format: functional, organism-based; summary of the method: as §1
SK-MEL = assay: Cytotoxicity against human SK-MEL cells after 48 hrs by neutral red assay; format: functional, cell-based; summary of the method: as §2
BT-549 = assay: Cytotoxicity against human BT549 cells after 48 hrs by neutral red assay; format: functional, cell-based; summary of the method: as §2
[10] = as §3; format: cell-based; conditions: chlorocebus sabaeus, Vero cells; read-out: TC50; summary of the method: as §2
[11] = Mycobacterium intracellulare, ATCC 23068, read-out: IC50
[12] = Escherichia coli, ATCC 35218, read-out: IC50
[13] = Candida albicans, ATCC 90028, read-out: IC50
[14] = Pichia kudriavzevii, ATCC 6258, read-out: IC50

Structure (SMILES) | IC50 (Aspergillus fumigatus) | IC50 (Nakaseomyces glabratus) | selectivity ratio [1] | IC50 (Plasmodium falciparum [2]) | IC50 (Cryptococcus neoformans) | CC50 at 48 h [3] | IC50 [4, 11] | IC50 (SK-OV-3) | TC50 (Vero) | IC50 (KB; kb) | IC90 (Leishmania donovani) | IC50 (Leishmania donovani) | IC50 (Staphylococcus aureus [5]) | selectivity ratio [6] | CC50 [7] | IC50 (Pseudomonas aeruginosa) | IC50 (Escherichia coli; [12]) | IC50 (Plasmodium falciparum [9]) | IC50 (SK-MEL; sk-mel) | IC50 (BT-549; bt-549) | other results
C[C@H]1[C@@H](OCc2cc(O)cc(O)c2)O[C@@H]2O[C@@]3(C)CC[C@H]4[C@H](C)CC[C@@H]1[C@@]24OO3 | Not Active | Not Active | > 567 | 0.0209 µM | 18.6 µM | 2.46 µM | > 49.2 µM | Not Active | Not Active | Not Active | 24.6 µM | 5.7 µM | Not Active | > 560 | > 11.7 µM | Not Active | 48.6 µM | 0.0207 µM | Not Active | Not Active | IC50 (Candida albicans): Not Active; IC50 (Pichia kudriavzevii): Not Active; IC50 (Staphylococcus aureus [8]): Not Active
C[C@H]1[C@@H](Oc2cccc(N[C@@H]3[C@H](C)O[C@@H]4O[C@@]5(C)CC[C@H]6[C@H](C)CC[C@@H]3[C@@]46OO5)c2)O[C@@H]2O[C@@]3(C)CC[C@H]4[C@H](C)CC[C@@H]1[C@@]24OO3 | Not Active | – | > 1250 | 0.0058 µM | 0.16 µM | – | – | Not Active | Not Active | Not Active | 62.3 µM | 24.9 µM | Not Active | > 1290 | > 7.41 µM | Not Active | 8.57 µM | 0.0059 µM | Not Active | Not Active | TC50 ([3]; llc-pk11, 48 h): Not Active; IC50 [4]: Not Active; IC50 (Candida albicans): Not Active
C[C@H]1[C@@H](OCC[C@H](O)CO[C@H]2O[C@@H]3O[C@@]4(C)CC[C@H]5[C@H](C)CC[C@@H]([C@H]2C)[C@@]35OO4)O[C@@H]2O[C@@]3(C)CC[C@H]4[C@H](C)CC[C@@H]1[C@@]24OO3 | – | – | > 164 | 0.0438 µM | 1.6 µM | 0.1 µM | > 31.3 µM | Not Active | – | – | 9.4 µM | 2.5 µM | – | > 170 | > 7.45 µM | Not Active | 13.6 µM | 0.0454 µM | – | – | IC50 (Aspergillus fumigatus; Aspergillus fumigatus, ATCC 90906, read-out: IC50): 5.24 µM; IC50 (Nakaseomyces glabratus; Nakaseomyces glabratus, ATCC 90030, read-out: IC50): > 31.3 µM; CC50 at 48 h [10]: > 1.57 µM; IC50 (KB; Homo sapiens, KB, 48 h, read-out: IC50): 0.16 µM; IC50 (Candida albicans; [13]): 10.2 µM; IC50 (Staphylococcus aureus [5]; Staphylococcus aureus, ATCC 43300, read-out: IC50): > 31.3 µM; IC50 (Pichia kudriavzevii; [14]): > 31.3 µM; IC50 (Staphylococcus aureus [8]; Staphylococcus aureus, ATCC 29213, read-out: IC50): 16.5 µM; IC50 (SK-MEL; Homo sapiens, SK-MEL, 48 h, read-out: IC50): 0.24 µM; IC50 (BT-549; Homo sapiens, BT-549, 48 h, read-out: IC50): 0.08 µM
C[C@H]1[C@@H](OCC(=O)CO)O[C@@H]2O[C@@]3(C)CC[C@H]4[C@H](C)CC[C@@H]1[C@@]24OO3 | Not Active | Not Active | > 1900 | 0.0079 µM | 6.48 µM | 20.8 µM | – | Not Active | Not Active | Not Active | 112 µM | 25.8 µM | Not Active | > 1700 | > 13.3 µM | Not Active | – | 0.007 µM | Not Active | Not Active | IC50 [4]: Not Active; IC50 (Candida albicans; [13]): > 56.1 µM; IC50 (Pichia kudriavzevii; [14]): > 56.1 µM; IC50 (Escherichia coli): Not Active; IC50 (Staphylococcus aureus [8]): Not Active
